Compound activity from PubChem.
A selection: hits, their analogues and other compounds. The true share with any hit is near 1.6%.
TPT1 inh: C. albicans TPT1 enzyme inhibition. recombinant caTPT1, FP RNA substrate dephosphorylation. inhibition, % at 5 µM. actives 0.81% (n = 300,000). AID 1962;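 active = inhibition above the mean of all tested compounds plus 3 SD, set per screening campaign, cut at about 24% in these data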;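 also: plate controls were DMSO alone for no effect and ferristatin control at 100 nM for full effect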
Rpn11 inh: inhibitors of human proteasome Rpn11; AID 588493; O00487; human 26S proteasome, Ub4-pepOG fluorescence polarization; 20S core pre-blocked with epoxomicin; actives 0.59% (n = 360,000); calls only at 20 µM;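 active = inhibition at 20 µM, scaled to each plate's controls, above about 33%, limit read from the data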
CSN deneddyl inh: inhibitors of human CSN-mediated cullin deneddylation; Q92905; inhibition, % at 12.5 µM; actives 0.38% (n = 360,000); Purified CSN, SCF-Nedd8-OG deneddylation, fluorescence polarization;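 active = pattern-corrected inhibition above about 35%, with an unprinted fluorescence ratio check between 0.5 and 1.5, limit read from the data, passing the limit was not always enough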;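 also: 0% = enzyme with substrate and 100% = substrate without enzyme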
Target sequence (Q92905 whole entry, looked up, one chain of several): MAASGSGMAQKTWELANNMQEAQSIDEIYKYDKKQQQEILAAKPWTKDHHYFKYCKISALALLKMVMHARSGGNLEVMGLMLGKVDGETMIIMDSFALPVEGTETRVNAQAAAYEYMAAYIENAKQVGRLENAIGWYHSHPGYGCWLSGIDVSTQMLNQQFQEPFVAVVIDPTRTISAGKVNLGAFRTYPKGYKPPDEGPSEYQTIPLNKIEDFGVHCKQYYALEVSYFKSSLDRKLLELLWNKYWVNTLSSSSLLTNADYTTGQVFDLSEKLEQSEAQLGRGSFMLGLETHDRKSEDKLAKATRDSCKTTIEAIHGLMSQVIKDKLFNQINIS
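Detection – fluorescence polarization · System – HEK293T-derived human Csn5 enzyme · Controls – substrate-only high control, full reaction low control · Timing – 90 min, room temperature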
PKA-R2B activ: PKA-R2B complex activation; P22694+P31323; PKA-R2B holoenzyme dissociation, Cy5-IP20 fluorescence polarization; R2B truncated from residue 108, S112A mutant; 0% DMSO only, 100% 113 µM cGMP; activation, % at 11.4 µM; AID 504700; actives 0.079% (n = 340,000);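 active = activation above a cutoff set at the mean over all compounds plus 3 SD, cut at about 18% in these data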;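 also: higher means more holoenzyme dissociation and a rise in polarization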
PKA-R1A act: activators of PKA-R1A complex | activation, % at 11.4 µM | actives 0.083% (n = 340,000) | PKA-R1A dissociation, Cy5-IP20 fluorescence polarization; scaled: DMSO 0%, 113 µM cGMP 100% | P00514+P68181;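 active = percent activation above the mean of all tested compounds plus 3 SD, cut at about 19% in these data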;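 also: higher means more PKAc released from R1A so a rise in polarization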
HNF4A DNA FP: change in binding of human HNF4 alpha to DNA. HNF4a-FITC DNA binding, fluorescence polarization, 1 h. activity change, % at 10 µM. actives 0.3% (n = 360,000). AID 1224865; in the data active = activity change above about 30%, passing the limit was not always enough
TPT1 inh confirm: confirmation of Candida albicans TPT1 inhibitors | shares compounds with TPT1 inh | recombinant caTPT1, fluorescence polarization, RNase T1 coupled | inhibition, % at 5 µM | actives 74% (n = 2,400) | AID 2149;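 active = inhibition above the primary screen limit, the mean inhibition of all tested compounds plus 3 SD, cut at about 25% in these data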
RNase T1 counter: blocks Aspergillus oryzae RNase T1, a TPT1 counter-screen. inhibition, % at 5 µM. actives 83% (n = 2,400). shares compounds with TPT1 inh. AID 2153. RNase T1 cleavage, fluorescence polarization, 1536-well;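 active = inhibition above the solvent-only control well mean plus 3 SD, limit set per screening run, cut at about 23% in these data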;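 also: plate controls were DMSO wells with enzyme for no effect and wells without RNase T1 for full effect; inhibitors block cleavage so intact labeled substrate keeps polarization high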
Target sequence (P00651 whole entry, looked up): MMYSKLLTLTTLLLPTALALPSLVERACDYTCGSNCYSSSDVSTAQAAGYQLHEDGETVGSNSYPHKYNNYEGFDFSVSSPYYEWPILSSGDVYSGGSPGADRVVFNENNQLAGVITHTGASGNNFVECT
Rpn11 confirm: Rpn11 inhibition confirmation, single concentration; shares compounds with Rpn11 inh; purified human 26S proteasome, Ub4-pepOG fluorescence polarization; proteasome pretreated with epoxomicin; inhibition, % at 20 µM; actives 29% (n = 1,900); AID 602318
MMP-2 counter: blocks human MMP-2, flagging nonselective RPN11 hits; recombinant MMP-2, FRET peptide cleavage fluorescence; AID 602330; actives 4% (n = 1,900); inhibition, % at 20 µM; shares compounds with Rpn11 inh;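 also: human MMP-2 activated beforehand with APMA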
Thrombin FP: counter-screen for RPN11 inhibitors: inhibition of bovine thrombin; AID 602333; actives 13% (n = 1,900); shares compounds with Rpn11 inh; inhibition, % at 20 µM; bovine thrombin cleavage of Ub4-pepOG, fluorescence polarization;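 active = mean inhibition at least 40% at 20 µM, or signal 3 deviations below plate average, so some actives read negative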;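 also: plate controls were thrombin with DMSO for no effect and buffer wells lacking thrombin for full effect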
HNF4a DNA conf: change in binding of human HNF4 alpha to DNA, retest; activity change, % at 12.5 µM; HNF4A-FITC DNA binding, fluorescence polarization, 1 h; shares compounds with HNF4A DNA FP; actives 99% (n = 210); call rule not given here
The depositor's hits bear a star; i = inactive; nt = no result given; + = active, no number. Rule as the data show it, unless noted: active = inhibition above about 40%; inactive = the rest.

SMILES	TPT1 inh	Rpn11 inh	CSN deneddyl inh	PKA-R2B activ	PKA-R1A act	HNF4A DNA FP	TPT1 inh confirm	RNase T1 counter	HNF4a DNA conf	others
Cc1ccc(S(=O)(=O)N2CCOCC2)cc1C(=O)N1CCN(S(=O)(=O)c2cccs2)CC1	-4.1	i	-1.1	-0.1	-4.6	4.4	nt	nt	nt
CCOc1ccc2cc(/C=C/C(=O)c3ccco3)c(Cl)nc2c1	37.2*	nt	33.2	3.4	-3.5	34.2*	57.3*	68.4*	35.6*
CCN(CC)C(=O)CSC(Nc1ccc(F)cc1)=C(C#N)C#N	39.7*	nt	15.2	-7.0	-6.4	37.4*	40.5*	51.5*	62.0*
N#CCC(=O)N/N=C/c1ccc(N2N=C(c3ccccc3)CC2c2ccccc2)cc1 (stereo unspecified)	50.9*	nt	39.5*	-7.4	-5.4	49.9*	66.6*	78.5*	35.3*
COc1cccc(OC2OC3COC(C)(C)OC3C(O)C2NC(C)=O)c1 (stereo unspecified)	-0.2	i	-1.4	-8.1	-11.8	-2.3	nt	nt	nt
COc1ccc2nc(/C(C#N)=C\c3ccc(Oc4ccc([N+](=O)[O-])cn4)cc3)[nH]c2c1	9.7	i	1.6	13.5	-1.1	1.6	nt	nt	nt
NS(=O)(=O)c1ccc(-c2ccc(/C=C3\C(=O)Nc4cc(Cl)ccc43)o2)cc1	nt	i	-0.7	10.3	2.4	4.2	nt	nt	nt
COc1cc(CCC(N)c2cccc(O)c2)cc(OC)c1OC (stereo unspecified)	nt	i	7.3	-10.9	4.3	-0.7	nt	nt	nt
CCN1CCc2c(sc(NC(=O)c3ccc4ccccc4c3)c2C(N)=O)C1	65.3*	nt	30.9	-6.0	5.4	38.1*	80.2*	89.0*	65.1*
Cc1cc(C)n(-c2ccc(NC(=O)C3CCN(Cc4ccccn4)CC3)cc2)n1	5.4	i	-3.0	6.7	-2.5	1.5	nt	nt	nt
c1ccc(CN=C2NN=C(c3ccccc3)CS2)cc1	5.3	i	3.2	0.1	0.6	-1.4	nt	nt	nt
N#Cc1c(Nc2cccc(F)c2)sc2c(O)cc(=O)[nH]c12	51.3*	nt	34.5	nt	nt	44.2*	28.7*	40.3*	52.2*
Oc1ccc(/C=C/c2ccc3cccc(O)c3n2)cc1Br	48.5*	nt	33.3	-15.1	-8.1	43.8*	63.3*	69.6*	75.5*
COc1ccccc1NS(=O)(=O)c1cccc(C(=O)N/N=C/c2ccc3c(c2)OCCO3)c1	2.2	i	0.1	1.9	6.0	4.3	nt	nt	nt
COC(=O)c1c(NC(C)=O)sc2c1CCCC2	-4.4	i	-4.2	-11.3	0.9	-1.8	nt	nt	nt
Cc1ccsc1C(=O)N1CCN(c2ccccn2)CC1	-7.1	i	-2.4	-4.2	3.9	2.2	nt	nt	nt
Cc1onc(-c2ccccc2)c1C(=O)Nc1sccc1C#N	83.3*	nt	11.8	1.2	-3.2	43.8*	90.8*	98.9*	65.1*
COc1ccc(Oc2ccc(C(F)(F)F)cc2N)cc1	1.2	i	-0.5	-0.1	-2.2	-2.9	nt	nt	nt
COc1ccc(-c2nnc(C)c3nocc23)cc1	67.3*	+	8.0	6.0	8.6	56.4*	60.1*	69.0*	63.1*	Rpn11 confirm=48.4*;MMP-2 counter=-5.4;Thrombin FP=40.0
O=C(/C=C/c1ccccc1)Nc1cccnc1Oc1ccccc1F	-0.4	i	-4.6	2.4	0.7	-1.7	nt	nt	nt
COc1ccc(C(=O)Nc2sc3c(c2C#N)CCN(C(C)=O)C3)cc1	14.4	i	6.8	-8.2	8.1	17.0	nt	nt	nt
COc1ccc(NC(=O)C2CCN(S(=O)(=O)c3ccccc3)CC2)cc1	-4.0	i	-4.5	-1.0	-0.3	-2.5	nt	nt	nt
COc1ccc(C(=O)NCc2cn3c(C)csc3n2)cc1OC	-1.8	i	-0.2	-12.6	-8.0	0.3	nt	nt	nt
CN(Cc1cccs1)C(=O)CN1CCN(S(=O)(=O)c2ccc3c(c2)OCCCO3)CC1	nt	i	-6.6	-11.7	-1.3	-1.9	nt	nt	nt
C=CCn1c(SCc2nc3sc4c(c3c(=O)[nH]2)CCCC4)nc2ccccc2c1=O	26.6*	nt	18.9	-7.6	-9.3	48.8*	48.1*	61.8*	65.2*
SMILES	TPT1 inh	Rpn11 inh	CSN deneddyl inh	PKA-R2B activ	PKA-R1A act	HNF4A DNA FP	TPT1 inh confirm	RNase T1 counter	HNF4a DNA conf	others
COc1ccc(C(=O)/C=C/c2cn(CC(O)CN3CCOCC3)c3ccccc23)cc1 (stereo unspecified)	51.5*	nt	22.2	-17.7	-2.0	42.0*	44.8*	57.0*	75.4*
CCOC(=O)C1=C(C)NC(=O)NC1c1ccc(N2CCC(c3ccccc3)=N2)cc1 (stereo unspecified)	53.3*	nt	22.2	3.3	1.4	54.9*	76.5*	87.2*	62.4*
Cn1cccc1/C=C1\SC(=S)N(CC(=O)O)C1=O	107.6*	nt	49.2*	-3.4	-3.4	79.9*	115.2*	128.6*	116.8*
O=C(Nc1ccc(S(=O)(=O)Nc2nccs2)cc1)c1ccc(N2C(=O)c3ccccc3C2=O)cc1	41.4*	+	67.2*	9.4	0.4	53.3*	64.8*	77.4*	65.8*	Rpn11 confirm=91.3*;MMP-2 counter=-28.9;Thrombin FP=46.0*
COc1cc([C@@H]2[C@H]3CNCC=C3C(C#N)=C(N)C2(C#N)C#N)ccc1OC(C)C	34.3*	nt	17.2	1.0	-6.8	48.1*	24.2*	35.6*	56.4*
C=CCSc1nnc(C)c(/C=C/Nc2ccc(Cl)cc2)n1	154.8*	nt	-1.0	nt	nt	50.8*	132.8*	128.8*	38.4*
COc1ccc(C2NN=C(c3c[nH]c4ccccc34)C2O)cc1 (stereo unspecified)	73.1*	+	25.5	7.4	-3.7	57.1*	65.0*	77.8*	89.0*
